This is a sample that favours compounds with a hit; in the whole collection about 2.2% have one here.
IMP-1 inh – inhibitors of Pseudomonas aeruginosa IMP-1 metallo-beta-lactamase; purified IMP-1, nitrocefin hydrolysis, epi-absorbance fluorescence; inhibition, % at 5.6 µM; 0.45% of 290,000 active;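 active = inhibition above the mean plus 3 SD of all compounds in the same screening run, cut at about 4.5% in these data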;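 also: 0% = IMP-1 with DMSO and 100% = DMSO wells lacking enzyme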
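System: purified IMP-1; amount: IMP-1 0.2 nM before substrate addition; compound: single dose, 5.6 µM; times: 25 °C, 15 min preincubation, 25 min reaction; signal: Epi-absorbance via hydrolysed-nitrocefin quenching of white-plate fluorescence, 480/530 nm, EDTA stop; benchmarks: DMSO with and without IMP-1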
Yeast superoxide – caloric restriction mimetics inhibiting age-related superoxide in yeast; superoxide response (% of plate mean), % at 10 µM; S. cerevisiae aged cells, superoxide DHE fluorescence; active compounds read low; 0.18% of 330,000 active;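 active = superoxide response under a set limit, about three screen SD below normal, cut at about 65% in these data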;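 also: yeast aged for seven days with compound at 30 °C before DHE staining; 100% = average MFI of all compound-treated wells on the plate with controls excluded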
PvdQ acylase – blocks Pseudomonas aeruginosa PvdQ acylase activity | purified PvdQ acylase, fluorescence plate reader | inhibition, % at 10 µM | 0.063% of 340,000 active; in the data active = inhibition above about 30%, passing the limit was not always enough;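 also: 0% = vehicle neutral wells and 100% = reference inhibitor wells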
PHOSPHO1 inh – blocks human PHOSPHO1 phosphatase activity | Q8TCT1 | recombinant PHOSPHO1, absorbance phosphatase assay | inhibition, % at 13.3 µM | 1.1% of 290,000 active | AID 1565; in the data active = inhibition above about 60%
Target sequence (Q8TCT1 whole entry, looked up): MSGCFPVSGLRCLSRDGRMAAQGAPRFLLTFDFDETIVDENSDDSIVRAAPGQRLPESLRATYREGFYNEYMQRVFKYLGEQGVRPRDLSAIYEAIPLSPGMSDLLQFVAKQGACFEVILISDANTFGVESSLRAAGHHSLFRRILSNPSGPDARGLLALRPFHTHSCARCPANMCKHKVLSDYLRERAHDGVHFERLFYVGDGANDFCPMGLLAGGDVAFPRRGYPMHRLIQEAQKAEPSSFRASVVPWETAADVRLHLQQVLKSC
VIM-2 inhibitor – blocks Pseudomonas aeruginosa VIM-2 metallo-beta-lactamase; purified VIM-2, nitrocefin hydrolysis, epi-absorbance fluorescence; inhibition, % at 5.6 µM; 0.89% of 290,000 active;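 active = inhibition above the mean of all tested compounds plus 3 SD, cutoff set per screening run, cut at about 7.5% in these data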;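 also: red hydrolysis product quenches plate fluorescence so inhibitors raise well fluorescence; 0% = enzyme with DMSO and 100% = DMSO without enzyme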
An asterisk follows results filed as active; x = not tested or not shown.

SMILES | IMP-1 inh | Yeast superoxide | PvdQ acylase | PHOSPHO1 inh | VIM-2 inhibitor
CCC(c1nnnn1CCOC)N(Cc1cc2cc(C)c(C)cc2[nH]c1=O)CC1CCCO1 (stereo not drawn) | 0 | 91 | 0 | 76* | -2
Cc1cccc(-c2nc(NCCCN(C)C)c3ccccc3n2)c1 | -3 | 98 | -11 | 19 | 7.8*
COc1ccc(S(=O)(=O)NCc2csc(-c3cccnc3)n2)cc1 | -2 | 92 | -11 | 2 | -2
C=CCOC(=O)C(=O)/C=C/c1coc2ccccc2c1=O | -1 | 103 | 8 | 40 | 8.3*
O=C(c1ccc2ccccc2c1)C1CCCN(S(=O)(=O)c2cccnc2)C1 (stereo not drawn) | -4 | 98 | 7 | 30 | -4
CCCn1c(SCc2cc(=O)oc3ccc4ccccc4c23)n[nH]c1=O | -2 | 93 | -5 | 92* | 3
CCCCn1c(SCC(=O)N2CCN(c3ccccc3)CC2)nc2ccsc2c1=O | -3 | 98 | 9 | 78* | -3
CCc1nc2ccccc2n1CCc1ccccc1 | -1 | 105 | 6 | -5 | 2
NC(=O)c1ccc(-n2nnnc2SCC(=O)c2ccc(O)c(O)c2)cc1 | 0 | 116 | 11 | -71 | 11*
O=C1c2c(Br)c(Br)c(Br)c(Br)c2C(=O)N1c1ccccn1 | 1 | 88 | 8 | 14 | 5
Nc1c(C(=O)Nc2cccc(F)c2)nnn1-c1ccc2c(c1)OCCO2 | 18* | 94 | -8 | 30 | 4
Cc1ccc(NC(=O)c2c(-c3c(F)cccc3Cl)noc2C)cc1F | 41* | 91 | 10 | 3 | 7
COc1cc(CNCCNC(=O)c2nonc2N)ccc1OCc1ccc(Cl)cc1 | -3 | 103 | -2 | 45 | 0
Cc1ccc2c(c1)[C@H]1[C@H](CO2)[C@H](c2ccccc2)[C@]2(C)C(=O)Nc3cc(F)ccc3C(=O)N12 | x | 117 | -7 | x | x
O=C(O)CCCN1C(=O)/C(=C\c2ccccc2OCc2ccccc2)SC1=S | 1 | 101 | -4 | 10 | -4
Cc1ccc(NC2c3ncccc3C(=O)N2c2ccccc2C)cc1C (stereo not drawn) | -1 | 185 | -8 | 86* | 0
CCOC(=O)c1nn(-c2ccc(OCC)cc2)c2nc(-c3ccco3)c(C#N)c(=O)n12 | -4 | 110 | -12 | -15 | -2
CN(C)c1ccc(NC(=O)COC(=O)CCC(=O)c2ccc(F)cc2)cc1 | -7 | 106 | -10 | 100* | -1
CC(C)(C)NC(=O)CN(C(=O)c1snc(C(=O)NC2CCCCC2)c1N)c1ccccc1F | -1 | 107 | -16 | 23 | 3
CCCCOc1ccc(C)cc1CN(CCO)CCO | -5 | 106 | -13 | 29 | -4
Cc1cc(C)c2c(N)c(C(=O)c3ccccc3)oc2n1 | -3 | 94 | -3 | -17 | -1
CC1(C)OC(=O)C(=CNn2cnc3ccccc3c2=O)C(=O)O1 | -1 | 109 | -10 | 63* | 0
Cc1cccc(Cc2nnc(CCC(=O)N(C)Cc3ccncc3C)o2)c1 | -4 | 98 | -14 | 52 | -6
COc1ccc(OCc2nnc(SCC(=O)NC3CC3)n2C)cc1 | -3 | 100 | 3 | 63* | -3
CSc1nc(N(CCO)CCO)c2sc3nc(-c4ccco4)c4c(c3c2n1)CCC4 | 12* | x | -14 | 79* | 1
SMILES | IMP-1 inh | Yeast superoxide | PvdQ acylase | PHOSPHO1 inh | VIM-2 inhibitor
CCN(CC)c1ccc(NC(=O)c2ccc(Br)o2)cc1 | -3 | 96 | -14 | 71* | 1
O=C(c1cnc2n(c1=O)CCS2)N1CCN(C(c2ccccc2)c2ccc(Cl)cc2)CC1 (stereo not drawn) | 5.9* | 96 | -20 | -11 | 1
Cc1cc(NC(=O)c2c(-c3c(F)cccc3Cl)noc2C)no1 | -5 | 111 | -12 | 25 | -3
COC(=O)COc1ccc(C2Nc3c(Cl)ccc(C(=O)O)c3C3C=CCC32)cc1 (stereo not drawn) | 12* | 96 | -19 | -35 | -2
Cc1cc2oc(=O)c(CC(=O)NCCCN(C)C)c(C)c2c2occ(C(C)(C)C)c12 | 1 | 114 | x | -11 | 8.9*
COCCNC(=O)c1cn(C)c(=O)c2cc(OC)c(OC)cc12 | -3 | 94 | -6 | 20 | 2
CSC1=N/C(=C\c2ccc(C)cc2)C(=O)S1 | -3 | 115 | -19 | 19 | -3
COc1ccc(C(c2nnnn2C(C)(C)C)N2CCN(c3nc4ccccc4s3)CC2)cc1 (stereo not drawn) | -3 | x | -4 | 24 | -4
O=C(Nc1ccc(-c2cn3ccccc3n2)cc1)c1cccs1 | 6.4* | 91 | 1 | 28 | -4
N#Cc1cccc(C#N)c1Oc1ccc(S(=O)(=O)Nc2ccc(Cl)cc2)cc1 | -1 | 109 | -17 | 37 | -1
COc1cc(/C=N/NC(=O)CCN2CCN(c3ccccc3)CC2)cc(OC)c1OC | -4 | 110 | -4 | 8 | -1
CN1C(=O)c2cccc3c(N(C)C)ccc(c23)C1=O | 1 | 91 | 3 | 14 | 9.8*
O=C(O)c1c(C(=O)O)c(-c2ccc(F)cc2)n2c1CCC2 | 1 | 99 | -5 | 42 | 11*
O=[N+]([O-])c1ccc(Cl)c(/C=N/n2c(C3CCCCC3)n[nH]c2=S)c1 | 0 | 114 | -14 | 103* | -4
COc1ccc(CN2CCC(CO)(Cc3cccc(C(F)(F)F)c3)CC2)cc1Cn1cccn1 | -2 | 92 | -15 | 8 | -3
C=C(C)c1nc(Oc2ccccc2)nc(Oc2ccccc2)n1 | x | x | -6 | x | x
CC(C)(C)C(=O)NC(=S)N1CCCC1 | -3 | 89 | -14 | -13 | -1
Cc1onc(-c2ccccc2Cl)c1C(=O)NC(=S)NCC(=O)c1ccccc1 | -2 | 99 | 2 | 63* | -3
O=C(CSc1ncc(-c2ccccc2)[nH]1)Nc1cccc(O)c1 | -5 | 89 | -6 | 94* | -2
CCC(N1CCOC1=O)S(=O)(=O)c1ccc(C)cc1 (stereo not drawn) | -6 | 97 | -17 | 93* | -2
CC1CCN(c2ccccc2NC(=S)NC(=O)c2cccs2)CC1 | -4 | 102 | -10 | 42 | -2
Cn1c(N)c(C(=O)COC(=O)COc2ccc(Cl)cc2Cl)c(=O)n(C)c1=O | x | 100 | -19 | x | x
CC(C)(C)NC(=O)C1Cc2ccccc2CN1 (stereo not drawn) | -3 | 99 | -14 | 20 | 0
N=c1c(C(=O)NCC2CCCO2)cc2c(=O)n3ccccc3nc2n1C1CCCC1 (stereo not drawn) | -1 | 106 | -69 | -22 | 1
O=C(NC(=S)Nc1ccc(S(=O)(=O)N2CCCCC2)cc1)c1ccc(Cl)cc1 | -2 | 120 | -6 | -14 | -5
SMILES | IMP-1 inh | Yeast superoxide | PvdQ acylase | PHOSPHO1 inh | VIM-2 inhibitor
O=C1Nc2ccccc2S/C1=C\C(=O)N1CCCC1 | -1 | 107 | x | 36 | -2
CCn1c(N2CCN(CC(=O)c3c(C)n(C)c4ccccc34)CC2)nc2c1c(=O)[nH]c(=O)n2C | -2 | 107 | -8 | 92* | 1
COC(=O)c1ccc(C)c(NC(=O)CCCN2C(=O)NC(C)(C)C2=O)c1 | x | 86 | -12 | x | x
NC(=O)[C@@H]1CCCN1Cc1c(C(=O)N2CCc3ccccc3C2)nc2ccc(Cl)cn12 | -3 | 100 | -13 | 8 | -1
CCc1nnc(NC(=O)CSc2nnc(-c3ccccc3NC(=O)c3ccccc3)o2)s1 | 2 | 130 | 14 | 68* | -4
COc1cccc(Nc2nc(-c3sc(NC(=O)CC(C)C)nc3C)cs2)c1 | 5.9* | 107 | -10 | 104* | -4
CC12CCC(=O)N1C(C(=O)Nc1nc3c(F)cc(F)cc3s1)CS2 (stereo not drawn) | 11* | 96 | -10 | 37 | -4
